Measurements published in ChEMBL document CHEMBL4152354, “A reusable magnetic nickel nanoparticle based catalyst for the aqueous synthesis of diverse heterocycles and their evaluation as potential anti-bacterial agent” (2018).
In brackets after ≈: the same amount, converted by molar mass.

Legend:
Assay type in all cases: functional
Streptococcus pyogenes = assay: Antibacterial activity against Streptococcus pyogenes MTCC 1925 assessed as zone of inhibition at 100 uL after 24 hrs by agar well-diffusion method
How it was run: (§1)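 Mueller-Hinton agar plates swabbed with a bacterial suspension adjusted to 1.5×10^8 CFU/ml. Each 5 mm well received 100 µl of compound, and plates were incubated at 37°C for 24 h. Chloramphenicol (30 mcg) was the positive control and DMSO the negative control. Inhibition zones around wells were measured manually, in triplicate.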

Klebsiella pneumoniae [1] = assay: Antibacterial activity against Klebsiella pneumoniae MTCC 109 after 18 hrs by TTC staining based broth microdilution method; conditions: MTCC 109, 18 h
How it was run: (§2)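 Broth microdilution in Mueller-Hinton broth. 50 µl of inoculum from a 0.5 McFarland suspension was added to 50 µl of compound, giving final concentrations of 0.024–400 mg/ml in DMSO. Sealed plates were incubated at 37°C for 18 h, then 50 µl of 0.5% TTC was added for 1 h in the dark. MIC was the lowest concentration with no visible growth (well stays clear). Triplicate; mean ± SD.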

Bacillus cereus [2] = assay: Antibacterial activity against Bacillus cereus MTCC 430 assessed as zone of inhibition at 100 uL after 24 hrs by agar well-diffusion method; how it was run: as §1
Salmonella enterica = assay: Antibacterial activity against Salmonella enterica MTCC 735 assessed as zone of inhibition at 100 uL after 24 hrs by agar well-diffusion method
Escherichia coli = assay: Antibacterial activity against Escherichia coli MTCC 730 assessed as zone of inhibition at 100 uL after 24 hrs by agar well-diffusion method; how it was run: as §1
Bacillus cereus [3] = assay: Antibacterial activity against Bacillus cereus MTCC 430 after 18 hrs by TTC staining based broth microdilution method; conditions: MTCC 430, 18 h; how it was run: as §2
Klebsiella pneumoniae [4] = assay: Antibacterial activity against Klebsiella pneumoniae MTCC 109 assessed as zone of inhibition at 100 uL after 24 hrs by agar well-diffusion method; how it was run: as §1

Compound	inhibition zone (IZ) (Streptococcus pyogenes) [mm]	MIC (Klebsiella pneumoniae [1]) [µg/mL]	inhibition zone (IZ) (Bacillus cereus [2]) [mm]	inhibition zone (IZ) (Salmonella enterica) [mm]	inhibition zone (IZ) (Escherichia coli) [mm]	MIC (Bacillus cereus [3]) [µg/mL]	inhibition zone (IZ) (Klebsiella pneumoniae [4]) [mm]
O=c1oc2ccccc2c(O)c1C(c1ccc(O)cc1)c1c(O)c2ccccc2oc1=O	10	3120 (≈ 7280 µM)	10	10	10	6250 (≈ 14600 µM)	10
COc1cc(C(c2c(C)[nH][nH]c2=O)C2C(=O)NC(=O)NC2=O)ccc1O (stereo unspecified)	16	780 (≈ 2160 µM)	20	10	17	390 (≈ 1080 µM)	16
O=c1oc2ccccc2c(O)c1C(c1cccc(F)c1)c1c(O)c2ccccc2oc1=O	21	390 (≈ 906 µM)	15	12	18	780 (≈ 1810 µM)	21
O=C(N[C@H](CO)[C@H](O)c1ccc([N+](=O)[O-])cc1)C(Cl)Cl [CHLORAMPHENICOL]	36	90 (≈ 279 µM)	22	17	35	90 (≈ 279 µM)	33
Cc1ccc(C(c2c(C)[nH][nH]c2=O)C2C(=O)NC(=O)NC2=O)cc1 (stereo unspecified)	11	3120 (≈ 9500 µM)	12	10	12	6250 (≈ 19000 µM)	10
COc1ccc(C(c2c(C)[nH][nH]c2=O)C2C(=O)NC(=O)NC2=O)cc1 (stereo unspecified)	13	3120 (≈ 9060 µM)	14	11	14	6250 (≈ 18200 µM)	11
COc1ccc(C(c2c(O)c3ccccc3oc2=O)c2c(O)c3ccccc3oc2=O)cc1OC	13	780 (≈ 1650 µM)	16	10	15	780 (≈ 1650 µM)	18
Cc1[nH][nH]c(=O)c1C(c1cccc([N+](=O)[O-])c1)C1C(=O)NC(=O)NC1=O (stereo unspecified)	14	780 (≈ 2170 µM)	13	10	11	1560 (≈ 4340 µM)	15
O=c1oc2ccccc2c(O)c1C(c1ccc([N+](=O)[O-])cc1)c1c(O)c2ccccc2oc1=O	15	390 (≈ 853 µM)	16	11	13	780 (≈ 1710 µM)	19
Cc1[nH][nH]c(=O)c1C(c1ccc(Cl)cc1)C1C(=O)NC(=O)NC1=O (stereo unspecified)	16	390 (≈ 1120 µM)	17	11	17	1560 (≈ 4470 µM)	21
O=c1oc2ccccc2c(O)c1C(c1ccccc1Cl)c1c(O)c2ccccc2oc1=O	22	190 (≈ 425 µM)	11	10	18	3120 (≈ 6980 µM)	24
Cc1[nH][nH]c(=O)c1C(c1cccc(F)c1)C1C(=O)NC(=O)NC1=O (stereo unspecified)	15	390 (≈ 1170 µM)	15	11	15	780 (≈ 2350 µM)	20
Cc1[nH][nH]c(=O)c1C(c1ccc(Br)cc1)C1C(=O)NC(=O)NC1=O (stereo unspecified)	17	780 (≈ 1980 µM)	15	10	15	780 (≈ 1980 µM)	15
Cc1ccc(C(c2c(O)c3ccccc3oc2=O)c2c(O)c3ccccc3oc2=O)cc1	25	390 (≈ 915 µM)	18	10	19	390 (≈ 915 µM)	20
CCOc1ccc(C(c2c(O)c3ccccc3oc2=O)c2c(O)c3ccccc3oc2=O)cc1	20	780 (≈ 1710 µM)	12	11	13	3120 (≈ 6840 µM)	19
O=c1oc2ccccc2c(O)c1C(c1cccc(Br)c1)c1c(O)c2ccccc2oc1=O	21	390 (≈ 794 µM)	13	11	19	3120 (≈ 6350 µM)	20
COc1cc(C(c2c(C)[nH][nH]c2=O)C2C(=O)NC(=O)NC2=O)cc(OC)c1OC (stereo unspecified)	17	390 (≈ 964 µM)	13	11	13	1560 (≈ 3860 µM)	19
Cc1[nH][nH]c(=O)c1C(c1ccc(N(C)C)cc1)C1C(=O)NC(=O)NC1=O (stereo unspecified)	10	3120 (≈ 8730 µM)	13	12	10	3120 (≈ 8730 µM)	10
